These results are taken from ChEMBL document CHEMBL1125326, “Potent gonadotropin releasing hormone antagonists with low histamine-releasing activity” (J Med Chem, 1992).

In brackets after ≈: the same amount, converted by molar mass. Non-standard residues stand in square brackets, D forms with d. Residues, ends and D or L forms follow the SMILES beside them. d(hArg(Et2)) = CCN=C(NCC)NCCCC[C@@H](N)C(=O)O; dPhe(4-Cl) = N[C@H](Cc1ccc(Cl)cc1)C(=O)O; dPhe(4-F) = N[C@H](Cc1ccc(F)cc1)C(=O)O; d2Nal = N[C@H](Cc1ccc2ccccc2c1)C(=O)O Where only a bound is given, the exact number is not on record here.

The species entered for assay [1] is Rattus norvegicus. The assay is described as follows: Evaluated for the release of histamine in rats (based on 10 animals per dose group). Type of assay: functional, organism-based.
Assay [2] concerns Rattus norvegicus. The experiment in a line: Evaluated for the anti-ovulatory activity (rats were injected subcutaneously at noon on proestrus). It counts as functional. In outline: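 Female rats with at least two consecutive normal 4-day cycles, confirmed by vaginal lavage cytology, were dosed once s.c. at noon on proestrus in 50% propylene glycol/0.9% saline. On the morning of expected estrus, the oviducts were examined for ovulated eggs, which were counted. The effective dose came from % females ovulating plotted against log dose, usually with ≥3 dose groups (10 rats per group total).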

The compound `CC(=O)N[C@H](Cc1ccc2ccccc2c1)C(=O)N[C@H](Cc1ccc(F)cc1)C(=O)N[C@H](Cc1cccnc1)C(=O)N[C@@H](CO)C(=O)N[C@@H](CCCN=C(N)N)C(=O)N[C@H](Cc1cccnc1)C(=O)N[C@@H](CC(C)C)C(=O)N[C@@H](CCCCNC1=NCCCN1)C(=O)N1CCC[C@H]1C(=O)N[C@H](C)C(N)=O` displayed a concentration giving a half-maximal response (EC50) in the assay listed under Rattus norvegicus [1] of 6.2 µg/mL (≈ 4.27 µM). In the assay on Rattus norvegicus [2], this compound yielded an ED50 of 0.5 µg.
`CC(=O)N[C@H](Cc1ccc2ccccc2c1)C(=O)N[C@H](Cc1ccc(Cl)cc1)C(=O)N[C@H](Cc1cccnc1)C(=O)N[C@@H](CO)C(=O)N[C@@H](Cc1ccc(O)cc1)C(=O)N[C@H](Cc1cccnc1)C(=O)N[C@@H](CC(C)C)C(=O)N[C@@H](CCCCNC1=NCCCN1)C(=O)N1CCC[C@H]1C(=O)N[C@H](C)C(N)=O` registered a concentration giving a half-maximal response (EC50) in the assay listed under Rattus norvegicus [1] of 20 µg/mL (≈ 13.5 µM). Moreover, the ED50 with Rattus norvegicus [2] was determined as 0.68 µg.
`CC/N=C(\NCC)NCCCC[C@H](NC(=O)[C@H](CC(C)C)NC(=O)[C@@H](Cc1c[nH]c2ccccc12)NC(=O)[C@H](Cc1ccc(O)cc1)NC(=O)[C@H](CO)NC(=O)[C@@H](Cc1c[nH]c2ccccc12)NC(=O)[C@@H](Cc1ccc(Cl)cc1)NC(=O)[C@@H](Cc1ccc2ccccc2c1)NC(C)=O)C(=O)N1CCC[C@H]1C(=O)N[C@H](C)C(N)=O`: the response in the assay filed under Rattus norvegicus [1] was half-maximal at 16 µg/mL (≈ 10.2 µM) (EC50). In addition, the ED50 in the assay on Rattus norvegicus [2] is around 0.9 µg.
On to `CC(=O)N[C@H](Cc1ccc2ccccc2c1)C(=O)N[C@H](Cc1ccc(Cl)cc1)C(=O)N[C@H](Cc1c[nH]c2ccccc12)C(=O)N[C@@H](CO)C(=O)N[C@@H](CCCN=C(N)N)C(=O)N[C@H](Cc1c[nH]c2ccccc12)C(=O)N[C@@H](CC(C)C)C(=O)N[C@@H](CCCCNC1=NCCCN1)C(=O)N1CCC[C@H]1C(=O)N[C@H](C)C(N)=O`, for which the 50% effective concentration (EC50) in the assay listed under Rattus norvegicus [1] came to 0.81 µg/mL (≈ 0.524 µM). Moreover, the ED50 in the assay with Rattus norvegicus [2] is above 2 µg.
In the case of `CC/N=C(\NCC)NCCCC[C@@H](NC(=O)[C@H](Cc1ccc(O)cc1)NC(=O)[C@H](CO)NC(=O)[C@@H](Cc1cccnc1)NC(=O)[C@@H](Cc1ccc(Cl)cc1)NC(=O)[C@@H](Cc1ccc2ccccc2c1)NC(C)=O)C(=O)N[C@@H](Cc1ccccc1)C(=O)N[C@@H](CCCN=C(N)N)C(=O)N1CCC[C@H]1C(=O)N[C@H](C)C(N)=O`, the 50% effective concentration (EC50) in the assay filed under Rattus norvegicus [1] was below 0.01 µg/mL. Besides, the ED50 in the assay with Rattus norvegicus [2] worked out at 0.5 µg.
The like results for `CC(=O)N[C@H](Cc1ccc2ccccc2c1)C(=O)N[C@H](Cc1ccc(Cl)cc1)C(=O)N[C@H](Cc1cccnc1)C(=O)N[C@@H](CO)C(=O)N[C@@H](Cc1ccc(O)cc1)C(=O)N[C@H](CCCCNC1=NCCCN1)C(=O)N[C@@H](CC(C)C)C(=O)N[C@@H](CCCCNC1=NCCCN1)C(=O)N1CCC[C@H]1C(=O)N[C@H](C)C(N)=O` were, in that order, 1.33 µg/mL (≈ 0.865 µM) and around 0.6 µg.
`CC(=O)N[C@H](Cc1ccc2ccccc2c1)C(=O)N[C@H](Cc1ccc(Cl)cc1)C(=O)N[C@H](Cc1c[nH]c2ccccc12)C(=O)N[C@@H](CO)C(=O)N[C@@H](Cc1ccc(O)cc1)C(=O)N[C@H](CCCCNC1=NCCCN1)C(=O)N[C@@H](CC(C)C)C(=O)N[C@@H](CCCCN=C(N)N)C(=O)N1CCC[C@H]1C(=O)N[C@H](C)C(N)=O`: the 50% effective concentration (EC50) in the assay listed under Rattus norvegicus [1] came to 0.41 µg/mL (≈ 0.267 µM). Besides, the ED50 in the assay on Rattus norvegicus [2] amounted to 0.56 µg.
For the compound `CC/N=C(\NCC)NCCCC[C@H](NC(=O)[C@H](CC(C)C)NC(=O)[C@@H](Cc1cccnc1)NC(=O)[C@H](Cc1ccc(O)cc1)NC(=O)[C@H](CO)NC(=O)[C@@H](Cc1cccnc1)NC(=O)[C@@H](Cc1ccc(Cl)cc1)NC(=O)[C@@H](Cc1ccc2ccccc2c1)NC(C)=O)C(=O)N1CCC[C@H]1C(=O)N[C@H](C)C(N)=O`, in the assay filed under Rattus norvegicus [1], the EC50 worked out at 196 µg/mL (≈ 131 µM). In addition, in the assay on Rattus norvegicus [2], the ED50 amounted to 0.6 µg.
`CC(=O)N[C@H](Cc1ccc2ccccc2c1)C(=O)N[C@H](Cc1ccc(Cl)cc1)C(=O)N[C@H](Cc1cccnc1)C(=O)N[C@@H](CO)C(=O)N[C@@H](CCCN=C(N)N)C(=O)N[C@H](Cc1cccnc1)C(=O)N[C@@H](CC(C)C)C(=O)N[C@@H](CCCCNC1=NCCCN1)C(=O)N1CCC[C@H]1C(=O)N[C@H](C)C(N)=O`: the concentration giving a half-maximal response (EC50) in the assay filed under Rattus norvegicus [1] turned out to be 1.5 µg/mL (≈ 1.02 µM). This compound also came in with an ED50 with Rattus norvegicus [2] of 0.295 µg.
For `CC/N=C(\NCC)NCCCC[C@H](NC(=O)[C@H](CC(C)C)NC(=O)[C@@H](Cc1cccnc1)NC(=O)[C@H](CCCN=C(N)N)NC(=O)[C@H](CO)NC(=O)[C@@H](Cc1cccnc1)NC(=O)[C@@H](Cc1ccc(Cl)cc1)NC(=O)[C@@H](Cc1ccc2ccccc2c1)NC(C)=O)C(=O)N1CCC[C@H]1C(=O)N[C@H](C)C(N)=O`, in that order: 23.6 µg/mL (≈ 15.9 µM) and 0.425 µg.
The compound `CCCC/N=C(/N)NCCCC[C@@H](NC(=O)[C@H](Cc1ccc(O)cc1)NC(=O)[C@H](CO)NC(=O)[C@@H](Cc1cccnc1)NC(=O)[C@@H](Cc1ccc(F)cc1)NC(=O)[C@@H](Cc1ccc2ccccc2c1)NC(C)=O)C(=O)N[C@@H](CC(C)C)C(=O)N[C@@H](CCCCN=C(NCC(F)(F)F)NCC(F)(F)F)C(=O)N1CCC[C@H]1C(=O)N[C@H](C)C(N)=O` displayed an EC50 in the assay listed under Rattus norvegicus [1] of 59 µg/mL (≈ 35.5 µM). Besides, the ED50 with Rattus norvegicus [2] came out at 1 µg.
For `CCNC(=NCCCC[C@@H](NC(=O)[C@H](Cc1ccc(O)cc1)NC(=O)[C@H](CO)NC(=O)[C@@H](Cc1c[nH]c2ccccc12)NC(=O)[C@@H](Cc1ccc(Cl)cc1)NC(=O)[C@@H](Cc1ccc2ccccc2c1)NC(C)=O)C(=O)N[C@@H](CC(C)C)C(=O)N[C@@H](CCCN=C(N)N)C(=O)N1CCC[C@H]1C(=O)N[C@H](C)C(N)=O)NCC` (Ac-[d2Nal][dPhe(4-Cl)][dW]SY[d(hArg(Et2))]LRP[dA]-NH2), in that order: 0.18 µg/mL (≈ 0.117 µM) and around 0.6 µg.
Consider `CC(=O)N[C@H](Cc1ccc2ccccc2c1)C(=O)N[C@H](Cc1ccc(F)cc1)C(=O)N[C@H](Cc1c[nH]c2ccccc12)C(=O)N[C@@H](CO)C(=O)N[C@@H](Cc1ccc(O)cc1)C(=O)N[C@H](CCCN=C(N)N)C(=O)N[C@@H](CC(C)C)C(=O)N[C@@H](CCCN=C(N)N)C(=O)N1CCC[C@H]1C(=O)NCC(N)=O` (Ac-[d2Nal][dPhe(4-F)][dW]SY[dR]LRPG-NH2), for which the EC50 in the assay listed under Rattus norvegicus [1] turned out to be 0.51 µg/mL (≈ 0.355 µM). This compound also registered an ED50 in the assay on Rattus norvegicus [2] of 2.4 µg.
